In ChEMBL document CHEMBL4689842, “EUbOPEN Chemogenomics Library wave 1” (2021):
Values joined by “and” are separate entries in the source; they are usually repeats but may differ in a detail not shown here. Equal values may be shown once.

Tested on: U2OS
Assay: Multiplex assay against U2OS
Type: toxicity, cell-based
Conditions: human
Procedure, shortened: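 Cells stained live at seeding with Hoechst33342, BioTracker Green Microtubule Cytoskeleton Dye, MitoTracker Red and Annexin V Alexa Fluor 680 were imaged on a CQ1 microscope at 37°C and 5% CO2 after compound addition. Their classification by CellPathfinder machine-learning gating ran from Hoechst high-intensity objects versus normal cells, to healthy, pyknosed or fragmented nuclei among normal cells, to mitotic or apoptotic among pyknosed cells. Tubulin, mitochondrial-mass and membrane-permeability phenotypes are per cents of healthy-nucleus cells.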

[1] = 12 h, 1 µM, compound concentration 1 uM, replicate 1
[2] = 12 h, 1 µM, compound concentration 1 uM, replicate 2
[3] = 12 h, 10 µM, compound concentration 10 uM, replicate 1
[4] = 12 h, 10 µM, compound concentration 10 uM, replicate 2
[5] = 24 h, 1 µM, compound concentration 1 uM, replicate 1
[6] = 24 h, 1 µM, compound concentration 1 uM, replicate 2
[7] = 24 h, 10 µM, compound concentration 10 uM, replicate 1
[8] = 24 h, 10 µM, compound concentration 10 uM, replicate 2
[9] = 48 h, 1 µM, compound concentration 1 uM, replicate 1
[10] = 48 h, 1 µM, compound concentration 1 uM, replicate 2
[11] = 48 h, 10 µM, compound concentration 10 uM, replicate 1
[12] = 48 h, 10 µM, compound concentration 10 uM, replicate 2

Cn1cc(-c2[nH]c3cc(NC(=O)[C@H](N)C4CCCCC4)cc4c3c2C=NNC4=O)cn1
Population Apoptotic (%) [1]: 44% | Population Fragmented Nuclei (%) [1]: 11% | Population Healthy Nuclei (%) [1]: 76% | Population Hoechst High Intensity Objects (%) [1]: 3% | Population Membrane Permeable-Phenotype (%) [1]: 6% | Population Mitochondria Different-Phenotype (%) [1]: 4% | Population Mitotic Cells (%) [1]: 55% | Population Normal (%) [1]: 96% | Population Pyknosed Nuclei (%) [1]: 11% | Population Tubulin-Different-Phenotype (%) [1]: 16% | Total Cell Count [1]: 123 | Population Apoptotic (%) [2]: 33% | Population Fragmented Nuclei (%) [2]: 13% | Population Healthy Nuclei (%) [2]: 72% | Population Membrane Permeable-Phenotype (%) [2]: 4% | Population Mitochondria Different-Phenotype (%) [2]: 7% | Population Mitotic Cells (%) [2]: 66% | Population Pyknosed Nuclei (%) [2]: 13% | Population Tubulin-Different-Phenotype (%) [2]: 12% | Total Cell Count [2]: 51 | Population Apoptotic (%) [3]: 47% | Population Fragmented Nuclei (%) [3]: 14% | Population Healthy Nuclei (%) [3]: 60% | Population Hoechst High Intensity Objects (%) [3]: 6% | Population Membrane Permeable-Phenotype (%) [3]: 7% | Population Mitochondria Different-Phenotype (%) [3]: 34% | Population Mitotic Cells (%) [3]: 52% | Population Normal (%) [3]: 93% | Population Pyknosed Nuclei (%) [3]: 25% | Population Tubulin-Different-Phenotype (%) [3]: 28% | Total Cell Count [3]: 247 | Population Apoptotic (%) [4]: 69% | Population Fragmented Nuclei (%) [4]: 37% | Population Healthy Nuclei (%) [4]: 42% | Population Hoechst High Intensity Objects (%) [4]: 9% | Population Membrane Permeable-Phenotype (%) [4]: 21% | Population Mitochondria Different-Phenotype (%) [4]: 53% | Population Mitotic Cells (%) [4]: 30% | Population Normal (%) [4]: 90% | Population Pyknosed Nuclei (%) [4]: 19% | Population Tubulin-Different-Phenotype (%) [4]: 57% | Total Cell Count [4]: 91 | Population Apoptotic (%) [5]: 46% | Population Fragmented Nuclei (%) [5]: 9% | Population Healthy Nuclei (%) [5]: 80% | Population Membrane Permeable-Phenotype (%) [5]: 5% | Population Mitochondria Different-Phenotype (%) [5]: 3% | Population Mitotic Cells (%) [5]: 53% | Population Pyknosed Nuclei (%) [5]: 9% | Population Tubulin-Different-Phenotype (%) [5]: 14% | Total Cell Count [5]: 121 | Population Apoptotic (%) [6]: 43% | Population Fragmented Nuclei (%) [6]: 13% | Population Healthy Nuclei (%) [6]: 70% | Population Hoechst High Intensity Objects (%) [6]: 3% | Population Membrane Permeable-Phenotype (%) [6]: 9% | Population Mitochondria Different-Phenotype (%) [6]: 6% | Population Mitotic Cells (%) [6]: 56% | Population Normal (%) [6]: 96% | Population Pyknosed Nuclei (%) [6]: 15% | Population Tubulin-Different-Phenotype (%) [6]: 15% | Total Cell Count [6]: 52 | Population Apoptotic (%) [7]: 67% | Population Fragmented Nuclei (%) [7]: 17% | Population Healthy Nuclei (%) [7]: 43% | Population Hoechst High Intensity Objects (%) [7]: 8% | Population Membrane Permeable-Phenotype (%) [7]: 10% | Population Mitochondria Different-Phenotype (%) [7]: 16% | Population Mitotic Cells (%) [7]: 32% | Population Normal (%) [7]: 91% | Population Pyknosed Nuclei (%) [7]: 39% | Population Tubulin-Different-Phenotype (%) [7]: 19% | Total Cell Count [7]: 293 | Population Apoptotic (%) [8]: 86% | Population Fragmented Nuclei (%) [8]: 34% | Population Healthy Nuclei (%) [8]: 29% | Population Hoechst High Intensity Objects (%) [8]: 16% | Population Membrane Permeable-Phenotype (%) [8]: 44% | Population Mitochondria Different-Phenotype (%) [8]: 61% | Population Mitotic Cells (%) [8]: 13% | Population Normal (%) [8]: 83% | Population Pyknosed Nuclei (%) [8]: 36% | Population Tubulin-Different-Phenotype (%) [8]: 55% | Total Cell Count [8]: 106 | Population Apoptotic (%) [9]: 45% | Population Fragmented Nuclei (%) [9]: 7% | Population Healthy Nuclei (%) [9]: 81% | Population Hoechst High Intensity Objects (%) [9]: 3% | Population Membrane Permeable-Phenotype (%) [9]: 2% | Population Mitochondria Different-Phenotype (%) [9]: 3% | Population Mitotic Cells (%) [9]: 54% | Population Normal (%) [9]: 96% | Population Pyknosed Nuclei (%) [9]: 10% | Population Tubulin-Different-Phenotype (%) [9]: 17% | Total Cell Count [9]: 124 | Population Apoptotic (%) [10]: 42% | Population Fragmented Nuclei (%) [10]: 15% | Population Healthy Nuclei (%) [10]: 55% | Population Hoechst High Intensity Objects (%) [10]: 5% | Population Membrane Permeable-Phenotype (%) [10]: 16% | Population Mitochondria Different-Phenotype (%) [10]: 18% | Population Mitotic Cells (%) [10]: 57% | Population Normal (%) [10]: 94% | Population Pyknosed Nuclei (%) [10]: 28% | Population Tubulin-Different-Phenotype (%) [10]: 24% | Total Cell Count [10]: 56 | Population Apoptotic (%) [11]: 83% | Population Fragmented Nuclei (%) [11]: 20% | Population Healthy Nuclei (%) [11]: 31% | Population Hoechst High Intensity Objects (%) [11]: 13% | Population Membrane Permeable-Phenotype (%) [11]: 13% | Population Mitochondria Different-Phenotype (%) [11]: 20% | Population Mitotic Cells (%) [11]: 16% | Population Normal (%) [11]: 86% | Population Pyknosed Nuclei (%) [11]: 48% | Population Tubulin-Different-Phenotype (%) [11]: 21% | Total Cell Count [11]: 395 | Population Apoptotic (%) [12]: 100% | Population Fragmented Nuclei (%) [12]: 40% | Population Hoechst High Intensity Objects (%) [12]: 20% | Population Membrane Permeable-Phenotype (%) [12]: 66% | Population Mitochondria Different-Phenotype (%) [12]: 61% | Population Mitotic Cells (%) [12]: 0% | Population Normal (%) [12]: 79% | Population Pyknosed Nuclei (%) [12]: 28% | Population Tubulin-Different-Phenotype (%) [12]: 77% | Total Cell Count [12]: 103

COc1cc2nccc(Oc3ccc(NC(=O)Nc4cc(C)on4)c(Cl)c3)c2cc1OC.O
Population Apoptotic (%) [1]: 50% and 42% | Population Fragmented Nuclei (%) [1]: 7% and 3% | Population Healthy Nuclei (%) [1]: 86% and 89% | Population Membrane Permeable-Phenotype (%) [1]: 26% | Population Mitotic Cells (%) [1]: 50% and 57% | Population Normal (%) [1]: 95% and 98% | Population Pyknosed Nuclei (%) [1]: 6% and 7% | Total Cell Count [1]: 193 and 192 | Population Apoptotic (%) [2]: 0% | Population Fragmented Nuclei (%) [2]: 10% and 8% | Population Healthy Nuclei (%) [2]: 77% and 91% | Population Hoechst High Intensity Objects (%) [2]: 6% and 14% | Population Membrane Permeable-Phenotype (%) [2]: 25% and 19% | Population Mitochondria Different-Phenotype (%) [2]: 61% and 24% | Population Mitotic Cells (%) [2]: 0% | Population Normal (%) [2]: 93% and 85% | Population Pyknosed Nuclei (%) [2]: 12% and 0% | Population Tubulin-Different-Phenotype (%) [2]: 19% | Total Cell Count [2]: 132 and 71 | Population Apoptotic (%) [3]: 70% | Population Fragmented Nuclei (%) [3]: 16% | Population Healthy Nuclei (%) [3]: 57% | Population Hoechst High Intensity Objects (%) [3]: 11% | Population Membrane Permeable-Phenotype (%) [3]: 25% | Population Mitochondria Different-Phenotype (%) [3]: 96% | Population Mitotic Cells (%) [3]: 30% | Population Normal (%) [3]: 88% | Population Pyknosed Nuclei (%) [3]: 25% | Population Tubulin-Different-Phenotype (%) [3]: 100% | Total Cell Count [3]: 152 | Population Apoptotic (%) [4]: 71% | Population Fragmented Nuclei (%) [4]: 11% | Population Healthy Nuclei (%) [4]: 75% | Population Hoechst High Intensity Objects (%) [4]: 3% | Population Membrane Permeable-Phenotype (%) [4]: 36% | Population Mitochondria Different-Phenotype (%) [4]: 97% | Population Mitotic Cells (%) [4]: 28% | Population Normal (%) [4]: 96% | Population Pyknosed Nuclei (%) [4]: 12% | Population Tubulin-Different-Phenotype (%) [4]: 97% | Total Cell Count [4]: 58 | Population Apoptotic (%) [5]: 73% and 33% | Population Healthy Nuclei (%) [5]: 62% and 92% | Population Membrane Permeable-Phenotype (%) [5]: 42% and 15% | Population Mitotic Cells (%) [5]: 26% and 66% | Population Normal (%) [5]: 95% and 98% | Total Cell Count [5]: 272 and 251 | Population Apoptotic (%) [6]: 83% and 100% | Population Fragmented Nuclei (%) [6]: 17% and 9% | Population Healthy Nuclei (%) [6]: 58% and 89% | Population Hoechst High Intensity Objects (%) [6]: 15% and 9% | Population Membrane Permeable-Phenotype (%) [6]: 47% and 17% | Population Mitotic Cells (%) [6]: 16% and 0% | Population Normal (%) [6]: 84% and 90% | Population Pyknosed Nuclei (%) [6]: 24% and 0% | Total Cell Count [6]: 159 and 78 | Population Apoptotic (%) [7]: 82% | Population Fragmented Nuclei (%) [7]: 28% | Population Healthy Nuclei (%) [7]: 42% | Population Hoechst High Intensity Objects (%) [7]: 8% | Population Membrane Permeable-Phenotype (%) [7]: 61% | Population Mitochondria Different-Phenotype (%) [7]: 98% | Population Mitotic Cells (%) [7]: 17% | Population Normal (%) [7]: 91% | Population Pyknosed Nuclei (%) [7]: 29% | Population Tubulin-Different-Phenotype (%) [7]: 100% | Total Cell Count [7]: 142 | Population Apoptotic (%) [8]: 92% | Population Fragmented Nuclei (%) [8]: 16% | Population Healthy Nuclei (%) [8]: 60% | Population Hoechst High Intensity Objects (%) [8]: 3% | Population Membrane Permeable-Phenotype (%) [8]: 67% | Population Mitochondria Different-Phenotype (%) [8]: 100% | Population Mitotic Cells (%) [8]: 7% | Population Normal (%) [8]: 96% | Population Pyknosed Nuclei (%) [8]: 23% | Population Tubulin-Different-Phenotype (%) [8]: 97% | Total Cell Count [8]: 58 | Population Apoptotic (%) [11]: 91% | Population Fragmented Nuclei (%) [11]: 41% | Population Healthy Nuclei (%) [11]: 15% | Population Hoechst High Intensity Objects (%) [11]: 13% | Population Membrane Permeable-Phenotype (%) [11]: 86% | Population Mitochondria Different-Phenotype (%) [11]: 100% | Population Mitotic Cells (%) [11]: 8% | Population Normal (%) [11]: 86% | Population Pyknosed Nuclei (%) [11]: 42% | Population Tubulin-Different-Phenotype (%) [11]: 100% | Total Cell Count [11]: 153 | Population Apoptotic (%) [12]: 87% | Population Fragmented Nuclei (%) [12]: 13% | Population Healthy Nuclei (%) [12]: 67% | Population Hoechst High Intensity Objects (%) [12]: 15% | Population Membrane Permeable-Phenotype (%) [12]: 96% | Population Mitotic Cells (%) [12]: 12% | Population Normal (%) [12]: 84% | Population Pyknosed Nuclei (%) [12]: 18% | Total Cell Count [12]: 62
